Consider six molecules from article PMC3625964 (Journal of medicinal chemistry, 2013).

As usually defined, the IC50 is the concentration that inhibits the measured activity by half. A higher IC50 goes with weaker potency.

For test [1], the target named is T1, human factor XIa (Homo sapiens, UniProt P03951). In words: Direct inhibition of FXIa, chromogenic substrate. Type of test: biochemical.
The next test addresses FXIa-DEGR (Homo sapiens, UniProt P03951). In words: Fluorescence titration of active site labeled FXIa. Type of test: binding. To be noted: 250 nM FXIa-DEGR, pH 7.4, 37 °C; for ΔFMAX: 547 nm. Put shortly:
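Plasma-derived human FXIa with a dansyl active-site label (FXIa-DEGR, 250 nM) in 50 mM Tris-HCl pH 7.4, 150 mM NaCl, 0.1% PEG8000 at 37 °C was titrated with aliquots of test compound in the same buffer. Emission at 547 nm (excitation 345 nm) was tracked. Hill-equation fits gave KD,app, n and ΔFMAX. At least two runs were done.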

The subject of test [2] is human plasma. In words: Activated partial thromboplastin time. The format is biochemical. Put shortly:
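Citrated pooled normal human plasma was mixed with test compound and prewarmed APTT reagent (0.2% ellagic acid) and incubated 4 min at 37 °C. Clotting was started with prewarmed 25 mM CaCl2, and clot time was read on a fibrometer. Runs were in duplicate. A quadratic trend line of clot time versus concentration gave the concentration doubling clotting time.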

For test [3], the system named is human plasma. In words: Prothrombin time. Type of test: biochemical. The method, boiled down:
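One-stage recalcification assay. Test compound was brought up in citrated pooled normal human plasma and held 30 s at 37 °C. Prewarmed reconstituted thromboplastin-D was added, and clot time was read on a fibrometer. Runs were in duplicate and the mean of two is reported. A quadratic trend line gave the concentration needed to double clotting time.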

Test [4] deals with T1, human factor XIa. In words: Michaelis-Menten kinetics of S2366 hydrolysis by FXIa in presence of 14S. The format is biochemical.
For a further test, the target named is Lys535Ala FXIa-CD (Homo sapiens, UniProt P03951, C500S/K553A). In words: Inhibition of Lys535Ala FXIa-CD mutant. The format is biochemical. The method, boiled down: (§1)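 Human FXI cDNA with Cys362Ser/Cys482Ser, so the catalytic domain separates from the heavy chain, carried alanine substitutions at 170-helix residues (single or combined). It was stably expressed in HEK-293 with serum-free medium and purified on anti-FXI 1G5.12 affinity. It was activated with 5 μg/ml FXIIa at 37 °C, and the catalytic domain was isolated on 1G5.12. Dose-response used S2366 hydrolysis in 50 mM Tris-HCl pH 7.4, 150 mM NaCl, 0.1% PEG8000, 0.02% Tween80 at 37 °C, with logistic fits.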
Sequence of Lys535Ala FXIa-CD (P03951 388-625 C500S/K553A): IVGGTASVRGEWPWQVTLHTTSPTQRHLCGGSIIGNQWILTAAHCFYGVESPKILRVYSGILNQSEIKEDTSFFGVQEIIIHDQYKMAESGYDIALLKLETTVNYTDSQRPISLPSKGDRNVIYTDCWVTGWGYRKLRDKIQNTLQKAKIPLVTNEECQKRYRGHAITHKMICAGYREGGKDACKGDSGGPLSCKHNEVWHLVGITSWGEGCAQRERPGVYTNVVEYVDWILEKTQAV

Another test has as its target FXIa-CD (Homo sapiens, UniProt P03951, C500S). In words: Inhibition of recombinant wild type FXIa catalytic domain. To be noted: catalytic domain alone. Type of test: biochemical. The method, boiled down:
as §1

In test [5] the test system is Lys529Ala,Arg530Ala,Arg532Ala FXIa-CD. In words: Inhibition of FXIa-CD triple mutant. To be noted: Arg532Ala vs FXIa-CD. The format is biochemical, human. The method, boiled down: as §1
The target in test [6] is FXIa–CD containing Lys529Ala,Arg530Ala,Arg532Ala triple mutations (Homo sapiens, UniProt P03951, C500S/K547A/R548A/R550A). In words: Polybrene competition, S2366 hydrolysis, FXIa-CD triple mutant. The format is biochemical. To be noted: 30 μM polybrene. The method, boiled down:
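Recombinant FXIa catalytic domain bearing Lys529Ala/Arg530Ala/Arg532Ala (HEK-293 expressed, affinity purified, FXIIa-activated) was tested alongside full-length FXIa and wild-type catalytic domain. Proteolytic activity was measured by S2366 hydrolysis in the presence of 30 μM polybrene and 3 μM test compound.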

For another test, the target named is Lys539Ala FXIa-CD (Homo sapiens, UniProt P03951, C500S/K557A). In words: Inhibition of Lys539Ala FXIa-CD mutant. Type of test: biochemical. The method, boiled down: as §1
Sequence of Lys539Ala FXIa-CD (P03951 388-625 C500S/K557A): as the sequence (P03951 388-625 C500S/K553A) above, with A166K, K170A counted along it

Marks after values point to notes of the source that are not given here.

T1 sequence (P03951 388-625 limits assumed): as the sequence (P03951 388-625 C500S/K553A) above, with S113C, A166K counted along it
T1 sequence (P03951 19-387 partner limits assumed): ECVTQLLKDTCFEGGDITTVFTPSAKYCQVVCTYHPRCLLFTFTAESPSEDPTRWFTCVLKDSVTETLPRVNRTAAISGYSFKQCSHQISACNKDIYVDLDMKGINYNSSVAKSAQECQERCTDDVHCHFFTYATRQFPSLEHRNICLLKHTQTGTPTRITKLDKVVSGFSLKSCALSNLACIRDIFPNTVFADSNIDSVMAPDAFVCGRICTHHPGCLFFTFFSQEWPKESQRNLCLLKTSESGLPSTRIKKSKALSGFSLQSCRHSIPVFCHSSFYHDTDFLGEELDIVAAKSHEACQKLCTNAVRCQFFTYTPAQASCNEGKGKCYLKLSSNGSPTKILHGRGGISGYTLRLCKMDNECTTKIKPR
Sequence of FXIa-DEGR (P03951 388-625 limits assumed): as the sequence (P03951 388-625 C500S/K553A) above, with S113C, A166K counted along it
Sequence of FXIa-DEGR (P03951 19-387 partner limits assumed): as the sequence (P03951 19-387 partner limits assumed) above
Sequence of FXIa–CD containing Lys529Ala,Arg530Ala,Arg532Ala triple mutations (P03951 388-625 C500S/K547A/R548A/R550A): as the sequence (P03951 388-625 C500S/K553A) above, with K160A, R161A, R163A, A166K counted along it
Sequence of FXIa-CD (P03951 388-625 C500S): as the sequence (P03951 388-625 C500S/K553A) above, with A166K counted along it

Regarding `CC(=O)Oc1cccc(-c2nc3ccccc3c(=O)n2Cc2cn(CCCCn3c(-c4cccc(OS(=O)(=O)O)c4)nc4ccccc4c3=O)nn2)c1` [Inhibitor 7S], the “inhibition of factor XIa (in words)” value against human factor XIa [1] (pH 7.4, 37 °C) is “inactive”.

As to `O=c1c2ccccc2nc(-c2ccc(OS(=O)(=O)O)cc2)n1CCCCn1cc(Cn2c(-c3ccc(OS(=O)(=O)O)cc3)nc3ccccc3c2=O)nn1` [Inhibitor 13S], at FXIa-DEGR, the Hill coefficient n is listed as 7.9 ± 1.9 and the ΔFMAX is reported as 66 ± 2 ^b %. Besides, in the test with human plasma [2], the “prolongation of APTT” value is reported as “dose-dependent prolongation”. In the test on human plasma [3] (human plasma), the “activity in the PT assay” value is listed as “reasonable dose-dependent prolongation of clotting time”. Further, the “2-fold increase in PT (concentration)” value in the test on human plasma [3] (human plasma, calculated from trend line) is “about 1.12 mM”.

`O=c1c2ccccc2nc(-c2cccc(OS(=O)(=O)O)c2)n1CCCCn1cc(Cn2c(-c3ccc(OS(=O)(=O)O)cc3)nc3ccccc3c2=O)nn1` [Inhibitor 14S]: at FXIa-DEGR, the Hill coefficient n worked out at 9.0 ± 1.1 and the ΔFMAX came out at 57 ± 2%. For the same molecule, on human factor XIa [4], the “mechanism of factor XIa inhibition” value is “non-competitive”. Also, the “VMAX of substrate hydrolysis” value at human factor XIa [4] (135 μM 14S, pH 7.4, 37 °C) amounted to 5.1±0.5 mAU/min.

On FXIa-DEGR, `O=c1c2ccccc2nc(-c2ccc(OS(=O)(=O)O)cc2)n1CCCCCn1cc(Cn2c(-c3ccc(OS(=O)(=O)O)cc3)nc3ccccc3c2=O)nn1` [Inhibitor 15S] displayed a Hill coefficient n of 6.8 ± 2.7 and a ΔFMAX of 72 ± 2%. The “prolongation of APTT” value in the test on human plasma [2] was “dose-dependent prolongation”. Moreover, in the test with human plasma [3] (human plasma), the “activity in the PT assay” value is “much less active”.

`O=c1c2ccccc2nc(-c2ccc(OS(=O)(=O)O)cc2)n1CCCCCCn1cc(Cn2c(-c3ccc(OS(=O)(=O)O)cc3)nc3ccccc3c2=O)nn1` [Inhibitor 16S]: the “change in IC50 from wild-type FXIa-CD” value on Lys535Ala FXIa-CD was “no change in IC50”. At FXIa-DEGR, the Hill coefficient n is given as 6.4 ± 2.0 and the ΔFMAX was determined as 90 ± 3%. Further, the “inhibition of FXIa-CD compared with wild-type enzyme” value at FXIa-CD is on record as “as potently as the wild-type enzyme”. Also, the “prolongation of APTT” value with human plasma [2] was “dose-dependent prolongation”. Further, in [5], the reduction in potency result is reported as “approximately 5 fold”. In addition, the “2 × PT (concentration to double clotting time)” value in the test on human plasma [3] (citrated human plasma) was greater than 2000 µM. For the same molecule, the “activity in the PT assay” value with human plasma [3] (human plasma) is given as “much less active”. Also, the “loss in inhibition by addition of polybrene” value in [6] is listed as 1.45 fold. Moreover, at Lys539Ala FXIa-CD, the “change in IC50 from wild-type FXIa-CD” value is on record as “no change in IC50”.

At human factor XIa [1], `O=c1c2ccccc2nc(-c2ccc(OS(=O)(=O)O)cc2)n1Cc1cn(CCn2cc(Cn3c(-c4ccc(OS(=O)(=O)O)cc4)nc4ccccc4c3=O)nn2)nn1` [Inhibitor 28S] had an IC50 of less than 100 µM. Besides, the “fold less potent than 15S” value on human factor XIa [1] (versus 15S) is given as “approximately 6 fold”.
